Structures are written as SMILES.

Experimental findings from paper PMC4698108 (Mucosal immunology, 2015) are described below.

Test [1] relates to Vβ6+ CD4+ T cells in lung and BAL. The experiment in a line: TCR Vβ6 expression on CD4+ T cells after BeO exposure. The test is classed as in vivo, HLA-DP2 Tg FVB/N mice. The essentials: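 HLA-DP2 Tg FVB/N mice, 6–8 weeks old, were anesthetized with isoflurane and given 100 μg BeO by oropharyngeal aspiration on days 0, 1, 2, 14, 15, 18 and 19, then sacrificed on day 21. BAL used three 0.5 ml PBS instillations, pooled from 20 mice. Lungs were collagenase-digested (1 mg/ml, 30 min, 37°C). Cells were stained with a seven-mAb anti-Vβ panel, and small versus blasting lymphocytes were gated by forward/side scatter.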

Test [2] has as its system HLA-DP2 variants with substitutions at positions 26, 68 and 69 of the β-chain. The test is classed as cell-based, human. The essentials:
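Human AV22 and murine Vβ6⁺ transfectomas were given BeSO₄ presented by fibroblasts expressing wild-type HLA-DP2 or β-chain variants carrying alanine, glutamine or lysine at positions 26, 68 or 69. Be-induced IL-2 (pg/ml) was measured by ELISA.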

Setting [3] is: BAL cells pooled from 20 BeO-exposed HLA-DP2 Tg mice.

As to `[Be]=[O]` [BeO, Be oxide], in test [1] (setting [3]), the “frequency of CD4+ T cells expressing Vβ6, blasting (large forward scatter) T cells” value is reported as 22.5% and the “frequency of CD4+ T cells expressing Vβ6, small lymphocyte gate” value came to 13.7%. For the same compound, the “percentage of BAL CD4+ T cells expressing Vβ6” value in test [1] (BAL of BeO-exposed mice, overall value given in text, unexposed lung 11.1%) is listed as 16.8%.
`O=S(=O)([O-])[O-].[Be+2]` [BeSO4]: in test [2] (AV22 transfectoma (Figure 4B)), the “Be-induced IL-2 secretion with the EA68 HLA-DP2 β-chain variant” value is “partial reduction in IL-2 secretion”. In addition, the “Be-induced IL-2 secretion with amino acid substitutions at positions 26, 68 and 69 of the HLA-DP2 β-chain” value in test [2] (human TCR AV22 and five murine T cell transfectomas, alanine, glutamine or lysine substitutions (Figure 4B)) is recorded as “abrogated Be-induced IL-2 secretion”.
